ABHD4 inh: ABHD4 (mouse) inhibition, primary FP screen; Q8VD66; purified mABHD4, FP-Rh probe fluorescence polarization; inhibition, % at 8.92 µM; 370,000 compounds, 0.54% hits; AID 720543;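 active = inhibition exceeding the mean over every tested compound plus 3 SD, cut at about 30% in these data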
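system = mouse ABHD4 enzyme, wild type | medium = HEPES pH 7.0, NaCl, Pluronic buffer | also added = FP-Rh probe | incubation = Enzyme–compound pre-incubation 45 min, then probe 60 min, both 25 °C | technique = fluorescence polarization, excitation 525 nm, emission 598 nm, BODIPY TMR filters | controls = S159A mutant high control, sample median low control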
SIAE inh: human SIAE inhibition, primary screen; Q9HAT2; SIAE FP-Rh probe binding, fluorescence polarization; inhibition, % at 9.66 µM; 370,000 compounds, 0.69% hits;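 active = inhibition above a cutoff: mean of compounds within the control limits plus 3 SD of those, cut at about 17% in these data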
Target sequence (Q9HAT2 whole entry, looked up): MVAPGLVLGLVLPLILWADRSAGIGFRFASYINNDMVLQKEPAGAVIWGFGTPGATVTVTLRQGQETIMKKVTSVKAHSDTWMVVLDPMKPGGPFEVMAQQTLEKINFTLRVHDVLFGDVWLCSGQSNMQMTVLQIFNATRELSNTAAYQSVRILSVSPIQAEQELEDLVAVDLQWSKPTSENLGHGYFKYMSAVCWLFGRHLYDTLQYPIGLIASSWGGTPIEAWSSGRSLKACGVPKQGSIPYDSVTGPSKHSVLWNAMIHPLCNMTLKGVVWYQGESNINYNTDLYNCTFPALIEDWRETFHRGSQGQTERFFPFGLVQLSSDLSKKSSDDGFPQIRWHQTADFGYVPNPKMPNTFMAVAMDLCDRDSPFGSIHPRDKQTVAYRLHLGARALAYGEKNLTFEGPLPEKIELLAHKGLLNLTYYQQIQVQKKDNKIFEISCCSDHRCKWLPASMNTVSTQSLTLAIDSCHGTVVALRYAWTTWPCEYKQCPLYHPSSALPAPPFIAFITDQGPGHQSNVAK
rCAG RNA binder: r(CAG) repeat RNA binding | TO-PRO-1 dye displacement fluorescence | inhibition, % at 3 µM | 370,000 compounds, 1.3% hits;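 active = inhibition above the plate cutoff, the mean of all test compounds on that plate plus 3 SD, cut at about 35% in these data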;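 also: higher means more dye released from RNA so lower well fluorescence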
TCR CD3 inh: human TCR-CD3 binding inhibition. TAMRA-labeled TCR probe fluorescence, biochemical. inhibition, % at 9.4 µM. 360,000 compounds, 0.37% hits. AID 651800; in the data active = inhibition above about 19%;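 also: recombinant mutant TCR 2C K166C tagged with TAMRA read by polarization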
HTRA1 inhibitor: HTRA1 (human) protease inhibition | Q92743 | recombinant HTRA1, FP-rhodamine activity-based probe, fluorescence polarization | inhibition, % at 5.96 µM | 340,000 compounds, 0.5% hits | AID 504803; in the data active = inhibition above about 36%
SIAE confirm: confirmation of human SIAE inhibitors; SIAE FP-Rh activity-based probe, fluorescence polarization; shares compounds with SIAE inh; inhibition, % at 9.66 µM; 2,300 compounds, 13% hits;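 active = mean inhibition of the replicates above the hit cutoff set in the primary screen, cut at about 17% in these data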;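 also: inhibitors lower polarization as more probe stays unbound to SIAE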
Of the large screens only hits and unclear results are named; the others gave an inactive call (follow-up assays come after a bar, where shown). Compounds with a hit are over-represented: about 2.5% of the library has one in this group of screens.

C#C[C@]1(O)CCC2C3C(=O)C=C4C(Cl)=CCC[C@]4(C)C3CC[C@@]21C (stereo not given in full)	none
CC(=O)O/C(=C1\CC2C3CC=C4CC(OC(C)=O)CCC4(C)C3CCC2(C)C1=O)C(F)(F)F (stereo not given)	none
O=S1(=O)N(CCN2CC=C(c3c[nH]c4cc(F)ccc34)CC2)c2cccc3c2N1CCC3	none
O=C(Cc1ccccc1)Oc1ccc([N+](=O)[O-])cc1	none
O=C(c1ccc2c(c1)OCO2)C1CCCN(Cc2ccc(F)c(F)c2)C1 (stereo not given)	none
CCNCC1(c2ccc(OC)c(OC)c2)CCCC1	none
Cc1ccc(CN2CCSc3ccc(C(=O)N4CCC5(CC4)OCCO5)cc32)cc1	none
COc1ccc2c(c1)c(C(=O)C(C)N1CCCCC1)c(C)n2C (stereo not given)	none
CN1/C(=C\C=C2C(=O)NC(=S)NC2=O)C(C)(C)c2ccccc21	SIAE inh 60 | SIAE confirm 153
N#CC1=C(N)Oc2c(c(=O)oc3ccccc23)C1c1ccc([N+](=O)[O-])o1 (stereo not given)	SIAE inh 22 | SIAE confirm inactive
O=c1cc(C(F)(F)F)c2cc3c4c(c2o1)CCCN4CCC3	SIAE inh 18 | SIAE confirm inactive
CC(=O)n1cc(C=C2C(=O)NC(=O)NC2=O)c2ccccc21	none
Cc1cc(C=C2C(=O)N(C)C(=S)N(C)C2=O)c(C)n1-c1cccnc1	none
CN(C)C(CNC(=O)Cc1c(Cl)cccc1Cl)c1ccccc1 (stereo not given)	SIAE inh 17 | SIAE confirm inactive
Cc1cc2c(C(F)(F)F)cc(=O)oc2c2c1NCCC2	none
COc1ccc(CN2CCCC(C(=O)c3ccc(Cl)cc3)C2)c(OC)c1 (stereo not given)	SIAE inh 18 | SIAE confirm inactive
O=C(c1ccc2c(c1)N(Cc1ccc(F)cc1)CCS2)N1CCC2(CC1)OCCO2	SIAE inh 18 | SIAE confirm inactive
CC(C)Oc1ccc(C2C(C#N)=C(N)Oc3c2c(=O)oc2ccccc32)cc1 (stereo not given)	none
O=c1[nH]c(O)c(N=Nc2ccc3c(c2)OCCO3)c(=O)[nH]1	SIAE inh 17 | SIAE confirm inactive
COc1ccc(CN2CCCC(C(=O)c3cccc(Cl)c3)C2)cc1 (stereo not given)	none
CC1(C)OC(c2ccccc2)=C/C(=C/C=C2C(=O)NC(=S)NC2=O)O1	none (no result: HTRA1 inhibitor)
CN(C(=O)Cc1ccc2c(c1)OCO2)C1CCCN(Cc2ccccc2F)C1 (stereo not given)	SIAE inh 23 | SIAE confirm inactive
COC(=O)C1=C(c2ccc(F)cc2F)C[C@@H]2CC[C@H]1N2C(=O)N1CCOCC1	none
c1ccc2c3c([nH]c2c1)C1(CCNCC1)NCC3	none
Cc1ccc(-c2cc(-c3ccc(C)cc3)[n+](C)o2)cc1	SIAE inh 18 | SIAE confirm inactive
CCS(=O)(=O)CCSP(=O)(OC)OC	SIAE inh 34 | SIAE confirm 49
CC1=NN(c2ccccc2)C(=O)C1/C=C1/C(=O)NC(=O)N(c2cc(C)cc(C)c2)C1=O (stereo not given)	SIAE inh 75 | SIAE confirm inactive
CNC(=O)O/N=C/c1nn(C(=O)C(C)(C)C)cc1Br	SIAE inh 17 | SIAE confirm inactive
COc1cc2c(cc1OC)-c1c(OC)c(OC)cc3c1[C@H](C2)[N+](C)(C)CC3	SIAE inh 18 | SIAE confirm inactive
Cn1cc(C=C2C(=O)NC(=O)NC2=O)c2ccccc21	SIAE inh 47 | SIAE confirm inactive
